Data set [1] is described as follows: Cytotoxicity against human CRL8155 cells assessed as growth inhibition after 48 hrs by Alamar blue assay. It counts as cell-based. A digest of the protocol: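 Serial 3-fold dilutions in quadruplicate, 48 h, AlamarBlue read-out. Inhibition relative to untreated cells after subtracting a 50 µM quinacrine background. EC50 by nonlinear regression.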
Background: The colour change of resazurin is a common sign of viable cells or microbes.

Data set [2] concerns Trypanosoma brucei brucei. Description: Antitrypanosomal activity against Trypanosoma brucei brucei BF427 measured after 48 hrs by Alamar blue assay. It counts as functional, organism-based. The settings on record: BF427, 48 h. A digest of the protocol: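 Bloodstream T. brucei BF427 cultured in HMI-9 medium. Exposed to serial 3-fold compound dilutions in triplicate, read with Alamar Blue at 48 h. Pentamidine isethionate control in every assay.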

The test system of data set [3] is Mus musculus. Description: AUC in mouse at 50 mg/kg, po administered as single dose measured 24 hrs post dose by liquid chromatography/tandem mass spectrometric analysis. It counts as ADME, organism-based. The following applies: in vivo. The gist of the method: (§1)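 Single oral dose of 50 mg/kg to mice in Phosal 53 MCT (60%)/PEG400 (30%)/ethanol (10%). Tail blood collected at 0.5, 1, 2, 4, 6, 8 and 24 h post dose and spotted onto DMPK cards. Punched dried blood spot disks extracted with acetonitrile, quantified by LC-MS/MS.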

Data set [4] can be described thus: Ratio of drug level in mouse brain to plasma at 5 mg/kg, ip administered as single dose measured 1 hr post dose by liquid chromatography/tandem mass spectrometric analysis. It counts as ADME, organism-based. The gist of the method: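 Single IP injection of 5 mg/kg in 5% DMSO/7% Tween80/3% EtOH in 0.9% saline. At 1 h, plasma and brains collected; brains homogenized in water. Vehicle-injected mice (n=3) supplied matrix for standard curves. LC-MS/MS quantitation, with brain levels corrected for 3% v/w residual blood.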

Data set [5] can be described thus: Protein binding in Swiss Webster mouse plasma at 2 uM after 8 hrs by microdialysis based liquid chromatography/tandem mass spectrometric analysis. It counts as ADME, cell-free. A digest of the protocol:
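Compound at 2 µM in 50% pooled female Swiss Webster mouse plasma (lithium heparin) with 10X PBS, dialysed against blank 10X PBS in triplicate chambers of a microdialysis device. Incubation at 37 °C, 5% CO2 overnight or ≥8 h with shaking. Centrifuged 3000 rcf 15 min; supernatants concentrated, LC-MS/MS. Propranolol control.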

Data set [6] can be described thus: Half life in mouse liver microsomes at 1.5 uM by liquid chromatography/tandem mass spectrometric analysis. It counts as ADME, microsome. A digest of the protocol: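 Pooled mouse liver microsomes at 0.5 mg/ml with compound at 1.5 µM final, in duplicate. Quenched with acetonitrile at 0, 5, 10, 15, 30 and 60 min, analysed by LC-MS/MS. Testosterone and dextromethorphan run as controls.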
In general terms: Liver microsomes are a subcellular fraction often used to study metabolism.

Data set [7] in a line: Solubility in phosphate buffered saline at pH 7.4 at 50 uM incubated overnight by liquid chromatography/tandem mass spectrometric analysis. It counts as physicochemical. The settings on record: buffer, pH 7.4, 50 µM. A digest of the protocol: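 Compound at 50 µM in 1X PBS adjusted to pH 7.4, shaken overnight at 37 °C, then centrifuged 13500 rpm for 15 min at room temperature. Duplicate supernatant aliquots analysed by LC-MS/MS.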

For data set [8], the system named is Mus musculus. Description: Cmax in mouse at 50 mg/kg, po administered as single dose measured 24 hrs post dose by liquid chromatography/tandem mass spectrometric analysis. It counts as ADME, organism-based. More on the design: dose 50 mg/kg, route oral. The following applies: in vivo. A digest of the protocol:
as §1

Data set [9] deals with Trypanosoma brucei rhodesiense. Put plainly: Antitrypanosomal activity against trypomastigote form of Trypanosoma brucei rhodesiense STIB900 infected in mouse assessed as cure rate at 50 mg/kg administered via oral gavage bid from day 2 to 5 post infection measured 3 times per week for first month and weekly up to 60 days by microscopic method relative to control. It counts as functional.

The target in the next data set is Cytochrome P450 3A4 (Homo sapiens, UniProt P08684). Description: Inhibition of CYP3A4 (unknown origin). It counts as ADME.
Chain of Cytochrome P450 3A4 (P08684 whole entry): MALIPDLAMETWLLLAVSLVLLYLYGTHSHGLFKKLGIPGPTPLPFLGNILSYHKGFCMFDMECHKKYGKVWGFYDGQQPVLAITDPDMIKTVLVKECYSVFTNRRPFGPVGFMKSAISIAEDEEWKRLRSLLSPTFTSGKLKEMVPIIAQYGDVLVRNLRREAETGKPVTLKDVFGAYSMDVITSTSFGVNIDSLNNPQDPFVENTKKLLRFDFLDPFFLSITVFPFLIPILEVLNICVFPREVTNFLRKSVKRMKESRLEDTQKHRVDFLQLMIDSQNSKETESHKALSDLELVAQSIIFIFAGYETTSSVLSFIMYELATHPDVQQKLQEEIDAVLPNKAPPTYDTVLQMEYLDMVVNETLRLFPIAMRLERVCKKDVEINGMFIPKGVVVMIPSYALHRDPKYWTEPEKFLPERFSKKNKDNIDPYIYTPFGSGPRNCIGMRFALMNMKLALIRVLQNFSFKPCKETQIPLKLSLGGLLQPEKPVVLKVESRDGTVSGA

In general, CC50 refers to the concentration that lowers cell viability or growth by half. One may read the EC50 as the concentration needed to bring the measured effect to its halfway point. Low readings indicate greater potency, high ones weaker potency. One may read the AUC as concentration integrated over time. Higher therefore signals high exposure. What is called solubility is the dissolved amount per volume that the medium holds. As a reminder, the Cmax is the maximum level reached in the sampled fluid or tissue. In general, IC50 refers to the concentration that gives 50% inhibition. A high value points to lower potency.

≈ marks a conversion by molar mass, not a printed value. A value given as a limit tells only on which side of the number the result lay.

For `COc1cc(N2C(=O)CN(Cc3ccc(F)c(F)c3)C2=S)ccc1N(C)C`, in data set [1], the cytotoxic concentration (CC50) is over 50000 nM. The compound further came in with a concentration giving a half-maximal response (EC50) in data set [2] of 28 nM.
In the case of `COc1ccc(N2C(=O)CN(Cc3ccc(F)cc3)C2=S)cc1OC`, in data set [1], the CC50 is over 50000 nM. Besides, the response in data set [2] was half-maximal at 49 nM (EC50).
The like results for `COc1cc(F)ccc1CN1CC(=O)N(c2ccc(N(C)C)c(OC)c2)C1=S` were, in that order, 39600 nM and 11 nM.
In the case of `O=C1CN(Cc2ccc(F)cc2F)C(=S)N1c1ccc(N2CCCC2)c(Cl)c1`, in data set [1], the CC50 was over 50000 nM. Further, a half-maximal effect in [2] (EC50) was put at 10 nM.
In the case of `CN(C)c1ccc(N2C(=O)CN(Cc3ccc(F)c(F)c3)C2=S)cc1Cl`, the CC50 in data set [1] was over 50000 nM. In data set [2], this compound had an EC50 of 13 nM.
In the case of `CN(C)c1ccc(N2C(=O)CN(Cc3ccc(F)cc3)C2=S)cc1Cl`, the CC50 in data set [1] was 39000 nM. In the data set on Mus musculus [3], this compound yielded an AUC of 1376 µmol·min/L. Also, the BPR in [4] turned out to be 0.74. This compound had a PPB in data set [5] of 88.8%. The compound also had a t1/2 in [6] of 15 min. Also, the solubility in data set [7] came to 2.1 µM (≈ 0.794 µg/mL). This compound also gave an EC50 in data set [2] of 3 to 3.2 nM. The compound also displayed a Cmax with Mus musculus [8] of 2100 nM. Besides, the Activity in [9] was determined as 100%.
Regarding `COc1cc(N2C(=O)CN(Cc3ccc(F)cc3C(F)(F)F)C2=S)ccc1N(C)C`, in [1], the CC50 is over 50000 nM. This compound had a concentration giving a half-maximal response (EC50) in [2] of 28 nM.
The like results for `CN(C)c1ccc(N2C(=O)CN(Cc3ccc(F)cc3Cl)C2=S)cc1F` were, in that order, over 50000 nM and 15 nM.
The like results for `COc1cc(N2C(=O)CN(Cc3ccc(F)cc3[N+](=O)[O-])C2=S)ccc1N(C)C` were, in that order, over 50000 nM and 44 nM.
`COc1ccc(N2C(=O)CN(Cc3ccc(F)cc3[N+](=O)[O-])C2=S)cc1OC`: the CC50 in data set [1] was over 50000 nM. The 50% effective concentration (EC50) in data set [2] came to 555 nM.
The like results for `O=C1CN(Cc2ccc(F)cc2)C(=S)N1c1ccc(N2CCCC2)c(Cl)c1` were, in that order, over 50000 nM and 27 nM.
The like results for `COc1cc(F)ccc1CN1CC(=O)N(c2ccc(N(C)C)c(Cl)c2)C1=S` were, in that order, 12600 nM and 11 nM.
The like results for `CN(C)c1ccc(N2C(=O)CN(Cc3ccc(F)cc3C(F)(F)F)C2=S)cc1Cl` were, in that order, over 50000 nM and 22 nM.
For `O=C1CN(Cc2ccc(F)cc2Cl)C(=S)N1c1ccc(N2CCCC2)c(Cl)c1`, the CC50 in data set [1] is over 50000 nM. The compound also yielded an EC50 in data set [2] of 9 nM.
For `COc1cc(N2C(=O)CN(Cc3ccc(F)cc3Cl)C2=S)ccc1N(C)C`, in [1], the half-maximal cytotoxic concentration (CC50) was over 50000 nM. This compound also showed an area under the curve (AUC) in the data set on Mus musculus [3] of 750 µmol·min/L. In addition, the BPR in data set [4] is 1.68. Moreover, the PPB in [5] stood at 96.3%. In data set [7], this compound yielded a solubility of 4.1 µM (≈ 1.67 µg/mL). Moreover, the EC50 in [2] is 1.9 to 2 nM. The same compound had a Cmax with Mus musculus [8] of 2500 nM. Also, the Activity in data set [9] was 100%. Also, the half-maximal inhibitory concentration (IC50) against Cytochrome P450 3A4 was 7760 nM.
In the case of `CN(C)c1ccc(N2C(=O)CN(Cc3ccc(F)cc3F)C2=S)cc1F`, the half-maximal cytotoxic concentration (CC50) in data set [1] was over 50000 nM. In addition, the EC50 in [2] stood at 28 nM.
The like results for `COc1ccc(N2C(=O)CN(Cc3ccc(F)cc3F)C2=S)cc1OC` were, in that order, over 50000 nM and 33 nM.
The like results for `CN(C)c1ccc(N2C(=O)CN(Cc3ccc(F)cc3Cl)C2=S)cc1Cl` were, in that order, over 50000 nM and 2 nM.
The like results for `COc1ccc(N2C(=O)CN(Cc3ccc(F)c(F)c3)C2=S)cc1OC` were, in that order, over 50000 nM and 115 nM.
Consider `CN(C)c1ccc(N2C(=O)CN(Cc3ccc(F)cc3[N+](=O)[O-])C2=S)cc1Cl`, for which the CC50 in data set [1] is over 50000 nM. In data set [2], this compound gave a concentration for a half-maximal effect (EC50) of 19 nM.
The like results for `COc1ccc(N2C(=O)CN(Cc3ccc(F)cc3Cl)C2=S)cc1OC` were, in that order, 36800 nM and 14 nM.
The like results for `COc1cc(N2C(=O)CN(Cc3ccc(F)cc3F)C2=S)ccc1N(C)C` were, in that order, over 50000 nM and 6 nM.
As for `COc1cc(N2C(=O)CN(Cc3ccc(F)cc3)C2=S)ccc1N(C)C`, the cytotoxic concentration (CC50) in data set [1] is over 50000 nM. The compound also showed a half-maximal effective concentration (EC50) in data set [2] of 7 nM.
The like results for `CN(C)c1ccc(N2C(=O)CN(Cc3ccc(F)cc3F)C2=S)cc1Cl` were, in that order, over 50000 nM and 4 nM.
The like results for `COc1cc(F)ccc1CN1CC(=O)N(c2ccc(OC)c(OC)c2)C1=S` were, in that order, over 50000 nM and 107 nM.
The like results for `COc1ccc(N2C(=O)CN(Cc3ccc(F)cc3C(F)(F)F)C2=S)cc1OC` were, in that order, over 50000 nM and 37 nM.
In data set [5], `CC(C)NCC(O)COc1cccc2ccccc12` (stereo not drawn) [PROPRANOLOL] registered a PPB of 91.7%.
As for `CCN(CC)CCCC(C)Nc1c2ccc(Cl)cc2nc2ccc(OC)cc12` (stereo not drawn) [QUINACRINE], the CC50 in data set [1] was determined as 2340 nM.
